Test results from ChEMBL document CHEMBL3784923, “Azathioprine pharmacokinetics after intravenous, oral, delayed release oral and rectal foam administration” (Gut, 1996).

Assays:
[1] = Cmax in uraemic patient (8 patients) at 100 mg, po; details: human, in vivo
[2] = Clearance in uraemic patient (15 patients) at 100 mg, iv; details: human, in vivo
[3] = Oral bioavailability in uraemic patient (8 patients) at 100 mg; details: human, in vivo
[4] = Stability in plasma (unknown origin) using compound stored in frozen condition; assay type: ADME, cell-free; details: unidentified
[5] = Tmax in uraemic patient (8 patients) at 100 mg, po; details: human, in vivo
Homo sapiens = species: Homo sapiens; assay: Toxicity in inflammatory bowel disease patient assessed as induction of leucopenia; assay type: organism-based; details: in vivo
[6] = Volume of distribution at steady state in uraemic patient (15 patients) at 100 mg, iv; details: human, in vivo
[7] = Stability in whole blood (unknown origin) using compound stored in ice water slurry; assay type: ADME, tissue-based; details: unidentified
[8] = Stability of the compound in extracted form in plasma (unknown origin) at room temperature; assay type: ADME, cell-free; details: unidentified
Procedure, shortened: (§1)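 6MP in plasma was held at room temperature, both unextracted and after extraction, and measured by HPLC.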

[9] = Stability in plasma (unknown origin) at room temperature; assay type: ADME, cell-free; details: unidentified; procedure, shortened: as §1
[10] = Drug excretion in feces of human treated with Eudragit coated tablets; assay type: ADME, tissue-based; details: faeces, po, read-out: Drug excretion

Cmax [1] [µg/mL]	clearance [2] [L/h/kg]	bioavailability [3] [%]	Stability [4]	Tmax [5] [h]	Vd [6] [L/kg]	Stability [7]	Stability [8]	Stability [9] [h]	dose excreted [10] [%]	Structure (SMILES)	Activity (Homo sapiens) [%]
0.022	6.2	41	<= 1 yr	1.5	9.3	<= 5 hr	–	–	–	Cn1cnc([N+](=O)[O-])c1Sc1ncnc2nc[nH]c12 [AZATHIOPRINE]	2
–	–	–	<= 1 yr	–	–	<= 5 hr	<= 30 hr	4	–	Sc1ncnc2nc[nH]c12 [MERCAPTOPURINE ANHYDROUS]	2
–	–	–	–	–	–	–	–	–	25	Nc1ccc(O)c(C(=O)O)c1 [MESALAMINE]	–
